Laboratory results taken from ChEMBL document CHEMBL1138607, “Synthesis of novel thiourea, thiazolidinedione and thioparabanic acid derivatives of 4-aminoquinoline as potent antimalarials” (Bioorg Med Chem Lett, 2009).
≈ marks a conversion by molar mass, not a printed value.

What was measured:
[1] = Selectivity index, ratio of IC50 for african green monkey (Cercopithecus aethiops) Vero cells to IC50 for Plasmodium falciparum 3D7; assay type: toxicity, cell-based; conditions: read-out: Ratio IC50
Summary of the method: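 P. falciparum 3D7 was tested by SYBR Green I fluorescence at 0.5% parasitaemia: two-fold dilutions from 500 ng/mL (seven concentrations), duplicate wells, 72 h, then lysis buffer with dye. Vero cells (1 × 10⁴/well) got MTT after 72 h with compound. Each IC₅₀ came from non-linear regression dose–response curves; selectivity index is the Vero/3D7 ratio.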

Plasmodium falciparum = test: Antimalarial activity against chloroquine-sensitive Plasmodium falciparum 3D7 after 72 hrs by SYBR Green assay; conditions: 3D7, 72 h
Plasmodium yoelii [2] = test: Antiplasmodial activity as reduced parasitaemia against chloroquine-resistant Plasmodium yoelii N67 infected Swiss mice (Mus musculus) at 50 mg/kg/day after 4 days; assay type: functional; parameters: scale not given: the % may be the effect or the level left
Summary of the method: (§1)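 Swiss mice inoculated on day 0 with 1×10⁶ P. yoelii N-67 parasitized RBC. Groups of five received 50 mg/kg/day intraperitoneally, once daily on days 0–3, as aqueous suspensions with a few drops of Tween 80. Parasitaemia read from thin blood smears. Percent suppression calculated from the group mean against untreated infected controls.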

Plasmodium yoelii [3] = test: Antiplasmodial activity as reduced parasitaemia against chloroquine-resistant Plasmodium yoelii N67 infected Swiss mice (Mus musculus) at 50 mg/kg/day intraperitoneal dose after 10 days; assay type: functional; parameters: scale not given: the % may be the effect or the level left; summary of the method: as §1
Plasmodium yoelii [4] = test: Antiplasmodial activity as reduced parasitaemia against chloroquine-resistant Plasmodium yoelii N67 infected Swiss mice (Mus musculus) at 10 mg/kg/day peroral dose over 10 days; assay type: functional; parameters: scale not given: the % may be the effect or the level left; conditions: route oral
Summary of the method: (§2)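 Swiss mice inoculated on day 0 with 1×10⁶ P. yoelii N-67 parasitized RBC. […] Parasitaemia read from thin blood smears. Percent suppression calculated from the group mean against untreated infected controls.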

Plasmodium yoelii [5] = test: Antiplasmodial activity as reduced parasitaemia against chloroquine-resistant Plasmodium yoelii N67 infected Swiss mice (Mus musculus) at 10 mg/kg/day peroral dose after 4 days; assay type: functional; parameters: scale not given: the % may be the effect or the level left; conditions: route oral; summary of the method: as §2

| SMILES | selectivity ratio [1] | IC50 (Plasmodium falciparum) [µg/mL] | Activity (Plasmodium yoelii [2]) [%] | Activity (Plasmodium yoelii [3]) [%] | Activity (Plasmodium yoelii [4]) [%] | Activity (Plasmodium yoelii [5]) [%] |
| --- | --- | --- | --- | --- | --- | --- |
| S=C(NCCNc1ccnc2cc(Cl)ccc12)Nc1ccccc1 | 997 | 0.00922 (≈ 0.0258 µM) |  |  |  |  |
| S=C(NCCNc1ccnc2cc(Cl)ccc12)Nc1ccccc1Cl | 332 | 0.0205 (≈ 0.0524 µM) |  |  |  |  |
| C=CCN1C(=O)C(=O)N(CCCNc2ccnc3cc(Cl)ccc23)C1=S | 80.4 | 0.0548 (≈ 0.141 µM) |  |  |  |  |
| O=C1C(=O)N(c2ccccc2Cl)C(=S)N1CCCNc1ccnc2cc(Cl)ccc12 | 122 | 0.0397 (≈ 0.0864 µM) |  |  |  |  |
| O=C1C(=O)N(c2ccccc2Cl)C(=S)N1CCNc1ccnc2cc(Cl)ccc12 | 3.36 | 0.199 (≈ 0.448 µM) |  |  |  |  |
| O=C1C(=O)N(c2ccccc2)C(=S)N1CCCNc1ccnc2cc(Cl)ccc12 | 65.5 | 0.151 (≈ 0.354 µM) |  |  |  |  |
| CCCCN1C(=O)C(=O)N(CCCNc2ccnc3cc(Cl)ccc23)C1=S | 27.2 | 0.0697 (≈ 0.172 µM) |  |  |  |  |
| CCCCNC(=S)NCCNc1ccnc2cc(Cl)ccc12 | 750 | 0.00607 (≈ 0.018 µM) | 99.27 | 50.5 |  |  |
| C=CCNC(=S)NCCNc1ccnc2cc(Cl)ccc12 | 668 | 0.0261 (≈ 0.0814 µM) |  |  |  |  |
| S=C(NCCCNc1ccnc2cc(Cl)ccc12)Nc1ccccc1 | 968 | 0.01 (≈ 0.027 µM) |  |  |  |  |
| CCCCNC(=S)NCCCNc1ccnc2cc(Cl)ccc12 | 600 | 0.0118 (≈ 0.0337 µM) |  |  |  |  |
| S=C(NCCCNc1ccnc2cc(Cl)ccc12)Nc1ccccc1Cl | 1110 | 0.0102 (≈ 0.0251 µM) | 16.82 |  |  |  |
| O=C1S/C(=N\c2ccccc2)N(CCNc2ccnc3cc(Cl)ccc23)C1=O | 605 | 0.0295 (≈ 0.0718 µM) |  |  |  |  |
| C=CCNC(=S)NCCCNc1ccnc2cc(Cl)ccc12 | 582 | 0.042 (≈ 0.125 µM) |  |  |  |  |
| C=CC/N=C1\SC(=O)C(=O)N1CCNc1ccnc2cc(Cl)ccc12 | 603 | 0.0324 (≈ 0.0865 µM) |  |  |  |  |
| CCCC/N=C1\SC(=O)C(=O)N1CCCNc1ccnc2cc(Cl)ccc12 | 256 | 0.011 (≈ 0.0272 µM) |  |  |  |  |
| C=CC/N=C1\SC(=O)C(=O)N1CCCNc1ccnc2cc(Cl)ccc12 | 475 | 0.112 (≈ 0.287 µM) |  |  |  |  |
| O=C1C(=O)N(c2ccccc2)C(=S)N1CCNc1ccnc2cc(Cl)ccc12 | 118 | 0.119 (≈ 0.29 µM) |  |  |  |  |
| O=C1S/C(=N\c2ccccc2Cl)N(CCNc2ccnc3cc(Cl)ccc23)C1=O | 543 | 0.0121 (≈ 0.0272 µM) | 5.45 |  |  |  |
| O=C1S/C(=N\c2ccccc2)N(CCCNc2ccnc3cc(Cl)ccc23)C1=O | 637 | 0.011 (≈ 0.026 µM) |  |  |  |  |
| CCCC/N=C1\SC(=O)C(=O)N1CCNc1ccnc2cc(Cl)ccc12 | 480 | 0.0174 (≈ 0.0446 µM) |  |  |  |  |
| CCCCN1C(=O)C(=O)N(CCNc2ccnc3cc(Cl)ccc23)C1=S | 406 | 0.0331 (≈ 0.0846 µM) |  |  |  |  |
| O=C1S/C(=N\c2ccccc2Cl)N(CCCNc2ccnc3cc(Cl)ccc23)C1=O | 434 | 0.0175 (≈ 0.0381 µM) |  |  |  |  |
| C=CCN1C(=O)C(=O)N(CCNc2ccnc3cc(Cl)ccc23)C1=S | 141 | 0.104 (≈ 0.278 µM) |  |  |  |  |
| CCN(CC)CCCC(C)Nc1ccnc2cc(Cl)ccc12 (centres undefined) [CHLOROQUINE] |  |  |  |  | 73.92 | 99.05 |
